Measurements published in ChEMBL document CHEMBL3244412, “Benzopyrones. 14. Synthesis and antiallergic properties of some N-tetrazolylcarboxamides and related compounds” (1978).
≈ marks a conversion by molar mass, not a printed value.

How the values were obtained:
[1] = Antianaphylactic activity in rat mast cells assessed as inhibition of DNP-ovalbumin-induced histamine release after 15 mins by superfusion assay; type: functional; conditions: Mast cell, 0.25 h, read-out: ED50 (the source's name)
Outline: (§1)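 Peritoneal and pleural cells from male albino rats were washed, sensitized with 1:10 rat reaginic anti-DNP-ovalbumin serum for 2 h at 37 °C, and resuspended at 1.2-1.7 × 10⁵ mast cells/mL. Compound and DNP-ovalbumin were added together and incubated for 15 min at 37 °C. Supernatant (free) and lysed-cell (residual) histamine were assayed by guinea pig ileum superfusion bioassay. Inhibition of net histamine release was used to derive EC50 from dose ranging against the reference compound.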

[2] = Antianaphylactic activity in rat mast cells assessed as inhibition of DNP-ovalbumin-induced histamine release after 15 mins by superfusion assay relative to 4-oxo-N-(5-tetrazolyl)-4H-l-benzopyran-2-carboxamide; type: functional, Mast cell; outline: as §1
[3] = system: Rattus norvegicus; assay: Antiallergic activity in rat assessed as inhibition of DNP-ovalbumin-induced passive cutaneous anaphylaxis at 1 mg/kg, iv after 30 mins relative to control; type: functional; conditions: for inhibition in vivo at 1 mg/kg: Rattus norvegicus, iv, 0.5 h
Outline: (§2)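 Female albino rats (groups of four) were shaved and sensitized by dorsal intradermal injection of 0.1 mL diluted rat reaginic anti-DNP-ovalbumin serum, raised with Bordetella pertussis adjuvant. After 48 h they were challenged iv with 2 mg DNP-ovalbumin in 0.5 mL 1% Evans blue/saline, with the compound given iv in aqueous solution at the same time. After 30 min, skin weals were scored visually on a 5-point scale; % inhibition was taken versus vehicle controls.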

[4] = system: Rattus norvegicus; assay: Antiallergic activity in rat assessed as inhibition of DNP-ovalbumin-induced passive cutaneous anaphylaxis at 5 mg/kg, iv after 30 mins relative to control; type: functional; conditions: 0.5 h; outline: as §2

Row | Compound | EC50 [1] [µg/mL] | fold change (potency relative to reference compound) [2] | inhibition in vivo at 1 mg/kg [3] [%] | inhibition in vivo at 5 mg/kg [4] [%] | inhibition (INH) [3] [%]
1 | NC(=O)c1cc(=O)c2cc(N)ccc2o1 | > 18 | <0.005 | 10 |  | 
2 | Cc1oc2ccc(S(=O)(=O)Nc3nnn[nH]3)cc2c(=O)c1C | > 18 | <0.005 | 20 |  | 
3 | O=c1c(/C=N/O)coc2ccccc12 | > 18 | 0.0006 | 25 |  | 
4 | O=C(O)c1coc2ccccc2c1=O | > 18 | <0.005 | 20 |  | 
5 | O=C([O-])c1cc(=O)c2c(OCC(O)COc3cccc4oc(C(=O)[O-])cc(=O)c34)cccc2o1.[Na+].[Na+] [CROMOLYN SODIUM] | 2.55 | 0.02 | 40 |  | 
6 | O=C(O)CNC(=O)c1ccc2oc(C(=O)NCC(=O)O)cc(=O)c2c1 | > 18 | <0.005 | 10 |  | 
7 | Cn1nnnc1NC(=O)c1cc(=O)c2ccccc2o1 | > 18 | <0.005 | 0 |  | 
8 | O=C(Nc1nnn[nH]1)c1cc(=O)c2cc([N+](=O)[O-])ccc2o1 | 5.5 (≈ 18.2 µM) | 0.01 | 15 |  | 
9 | CN1CCN(C(=O)c2coc3ccccc3c2=O)CC1.Cl | 14 | 0.007 | 20 |  | 
10 | O=C(Nc1nnn[nH]1)c1ccc2oc(-c3nnn[nH]3)cc(=O)c2c1 | 0.055 (≈ 0.169 µM) | 1 | 70 |  | 
11 | O=C(Nc1nnn[nH]1)c1ccc2oc(C(=O)Nc3nnn[nH]3)cc(=O)c2c1 | 0.55 (≈ 1.49 µM) | 0.1 | 100 |  | 
12 | O=c1c(-n2nn[nH]c2=O)coc2ccccc12 | 5 (≈ 21.7 µM) | 0.01 |  | 75 | 
13 | CCOC(=O)c1cc(=O)c2cc(NC(=O)Cc3nnn[nH]3)ccc2o1 | 11 (≈ 32 µM) | 0.005 | 65 |  | 
14 | O=C(Nc1nnn[nH]1)c1ccc2occc(=O)c2c1 | 0.7 (≈ 2.72 µM) | 0.08 | 35 |  | 
15 | O=C(Cc1nnn[nH]1)Nc1coc2ccccc2c1=O | > 18 | <0.005 |  | 0 | 
16 | O=C(Nc1nc[nH]n1)c1cc(=O)c2ccccc2o1 | 5 (≈ 19.5 µM) | 0.002 | 0 |  | 
17 | O=C(O)c1ccc2occc(=O)c2c1 | > 18 | <0.005 | 0 |  | 

Row | Compound | EC50 [1] [µg/mL] | fold change (potency relative to reference compound) [2] | inhibition in vivo at 1 mg/kg [3] [%] | inhibition in vivo at 5 mg/kg [4] [%] | inhibition (INH) [3] [%]
18 | O=C(/C=C/c1coc2ccccc2c1=O)Nc1nnn[nH]1 | 6 (≈ 21.2 µM) | <0.005 | 65 |  | 
19 | O=C(O)CCNC(=O)c1cc(=O)c2ccccc2o1 | > 18 | <0.005 | 0 |  | 
20 | O=C(Nc1nnn[nH]1)c1cc(=O)c2cc(Cl)ccc2o1 | 0.75 (≈ 2.57 µM) | 0.12 | 65 |  | 
21 | O=C(Nc1nccs1)c1cc(=O)c2ccccc2o1 | > 18 | <0.005 | 15 |  | 
22 | CN1CCN(C(=O)c2cc(=O)c3ccccc3o2)CC1.Cl | > 18 | <0.005 | 0 |  | 
23 | O=C(O)CCCCCNC(=O)c1cc(=O)c2ccccc2o1 | > 18 | <0.005 | 0 |  | 
24 | N#Cc1ccc2oc(C(=O)Nc3nnn[nH]3)cc(=O)c2c1 | 2.3 (≈ 8.15 µM) | 0.03 | 100 |  | 
25 | Cn1nnc(NC(=O)c2cc(=O)c3ccccc3o2)n1 |  |  | 25 |  | 
26 | CN1CCN(C(=O)/C=C/c2coc3ccccc3c2=O)CC1 | > 18 | <0.005 | 0 |  | 
27 | CCOC(=O)C(=O)Nc1ccc2oc(C(=O)OCC)cc(=O)c2c1 | 12 (≈ 36 µM) | 0.005 | 65 |  | 
28 | O=C(NCCO)c1ccc2oc(C(=O)NCCO)cc(=O)c2c1 | > 18 | <0.005 | 15 |  | 
29 | O=C(Nc1nnn[nH]1)c1cc(=O)c2cc(-c3nnn[nH]3)ccc2o1 | 0.1 (≈ 0.307 µM) | 0.85 | 70 |  | 
30 | Cc1ccc2c(=O)cc(C(=O)Nc3nnn[nH]3)oc2c1.NCCO | 0.16 | 0.75 |  |  | 80
31 | CN(C(=O)c1cc(=O)c2ccccc2o1)c1nnn[nH]1 | > 18 | <0.005 | 0 |  | 
32 | O=C(O)CCCNC(=O)c1cc(=O)c2ccccc2o1 | > 18 | <0.005 | 0 |  | 
33 | NC(=O)c1cc(=O)c2ccc(O)c(N)c2o1 | > 18 | <0.005 | 15 |  | 

Continued, in another order:

Row | EC50 [1] [µg/mL] | Compound | fold change (potency relative to reference compound) [2] | inhibition in vivo at 1 mg/kg [3] [%] | inhibition in vivo at 5 mg/kg [4] [%] | inhibition (INH) [3] [%]
34 | > 18 | COc1ccc2c(=O)c(-c3ccccc3)c(C(=O)Nc3nnn[nH]3)oc2c1 | <0.005 | 25 |  | 
35 | > 18 | O=C(Nc1nnn[nH]1)c1coc(=O)c2ccccc12 | <0.005 | 0 |  | 
36 | 0.11 (≈ 0.403 µM) | O=C(Nc1nnn[nH]1)c1cc(=O)c2ccc(O)cc2o1 | 0.77 | 65 |  | 
37 | 0.4 (≈ 1.47 µM) | Cc1c(C(=O)Nc2nnn[nH]2)oc2ccccc2c1=O | 1 | 70 |  | 
38 | > 18 | Cc1ccc2oc(C(=O)O)c(-c3ccccc3)c(=O)c2c1 | <0.005 | 0 |  | 
39 | 0.085 (≈ 0.269 µM) | O=C(Nc1nnn[nH]1)c1oc2ccccc2c(=O)c1NCCO | 0.18 | 100 |  | 
40 | 8 (≈ 23 µM) | Cc1ccc2oc(C(=O)Nc3nnn[nH]3)c(-c3ccccc3)c(=O)c2c1 | 0.005 | 50 |  | 
41 | > 18 | O=C(Nc1nnn[nH]1)c1oc2ccccc2c(=O)c1N1CCOCC1 | <0.005 | 10 |  | 
42 | 0.048 (≈ 0.167 µM) | COc1ccc2c(=O)cc(C(=O)Nc3nnn[nH]3)oc2c1 | 1.8 | 75 |  | 
43 | 0.033 (≈ 0.128 µM) | O=C(Nc1nnn[nH]1)c1coc2ccccc2c1=O | 0.48 | 65 |  | 
44 | > 18 | O=C(Nc1nnn[nH]1)c1cc2ccccc2c(=O)o1 | <0.005 | 0 |  | 
45 | 0.65 (≈ 2.12 µM) | O=C(Nc1nnn[nH]1)c1cccc2c(=O)c3ccccc3[nH]c12 | 0.14 | 90 |  | 
46 | 0.4 (≈ 1.4 µM) | CNc1c(C(=O)Nc2nnn[nH]2)oc2ccccc2c1=O | 0.04 | 100 |  | 
47 | 0.58 (≈ 2.14 µM) | Cc1ccc2c(=O)cc(C(=O)Nc3nnn[nH]3)oc2c1 | 0.19 | 75 |  | 
48 | 0.024 | NCCCO.O=C(Nc1nnn[nH]1)c1oc2ccccc2c(=O)c1NCCCO | 0.67 | 100 |  | 
49 | 0.8 (≈ 2.74 µM) | O=C(Nc1nnn[nH]1)c1oc2ccccc2c(=O)c1Cl | 0.11 | 75 |  | 
50 | 0.075 (≈ 0.277 µM) | Cc1ccc2oc(C(=O)Nc3nnn[nH]3)cc(=O)c2c1 | 1.2 | 75 |  | 
